The subject of data set [1] is Candida albicans. The data set is described as follows: Photodynamic inactivation of Candida albicans ATCC 18804 at the fluence of 64 J/cm2 light at 20 uM after 10 mins. The data set is classed as functional. Put shortly: (§1)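 Exponential cultures were used: bacteria about 10^8 cells/mL in BHI, Candida in YM. Cells were dark-incubated with dye for 10 min at room temperature, then washed and resuspended in PBS without Ca2+/Mg2+. Illumination used 30-nm band-pass red light (630, 652 or 660 ± 15 nm per dye) at 60–100 mW/cm2 and room temperature. Ten-fold serial dilutions were plated on BHI agar at 37 °C overnight. CFU survival was expressed relative to untreated cells, in triplicate.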

The nature of data set [2]: Partition coefficient, log P at pH 7.4. The data set is classed as physicochemical. The following applies: octanol/water.
Data set [3] deals with Escherichia coli. The data set is described as follows: Photodynamic inactivation of Escherichia coli ATCC 25922 at the fluence of 64 J/cm2 light at 5 uM after 10 mins. In kind it is functional. Put shortly: as §1
The subject of data set [4] is Enterococcus faecalis. The data set can be described thus: Photodynamic inactivation of Enterococcus faecalis ATCC 29212 at the fluence of 64 J/cm2 light at 2 uM after 10 mins. The data set is classed as functional. Put shortly:
as §1

Data set [5] deals with Escherichia coli. The data set can be described thus: Cellular uptake in Escherichia coli ATCC 25922 at 5 uM after 10 mins. In kind it is functional, organism-based. The method, boiled down: (§2)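 Exponential-phase cells (bacteria in BHI, yeast in YM, 37 °C, 150 rpm) were incubated with dye in the dark for 10 min at room temperature. Centrifugation at 1550g for 6 min removed unbound dye, and pellets were resuspended in PBS without Ca2+/Mg2+. Pellets were dissolved in 10% SDS for ≥24 h. Fluorescence peak height was read at the dye-specific excitation and emission, against SDS calibration curves. Means of three experiments.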

In data set [6] the test system is Candida albicans. The data set is described as follows: Photodynamic inactivation of Candida albicans ATCC 18804 at the fluence of 80 J/cm2 light at 20 uM after 10 mins. The data set is classed as functional. Put shortly:
as §1

For data set [7], the system named is Candida albicans. The data set is described as follows: Cellular uptake in Candida albicans ATCC 18804 at 20 uM after 10 mins. In kind it is functional, organism-based. Put shortly:
as §2

The subject of data set [8] is Enterococcus faecalis. The data set can be described thus: Photodynamic inactivation of Enterococcus faecalis ATCC 29212 at the fluence of 80 J/cm2 light at 2 uM after 10 mins. The data set is classed as functional. The method, boiled down: as §1
Data set [9] concerns Escherichia coli. The data set can be described thus: Photodynamic inactivation of Escherichia coli ATCC 25922 at the fluence of 80 J/cm2 light at 5 uM after 10 mins. In kind it is functional. The method, boiled down: as §1
The test system of data set [10] is Escherichia coli. The data set is described as follows: Photodynamic inactivation of Escherichia coli ATCC 25922 at the fluence of 32 J/cm2 light at 5 uM after 10 mins. In kind it is functional. Put shortly:
as §1

Data set [11] relates to Enterococcus faecalis. The data set can be described thus: Cellular uptake in Enterococcus faecalis ATCC 29212 at 2 uM after 10 mins. The data set is classed as functional, organism-based. Put shortly:
as §2

Data set [12] deals with Enterococcus faecalis. The data set is described as follows: Photodynamic inactivation of Enterococcus faecalis ATCC 29212 at the fluence of 8 J/cm2 light at 2 uM after 10 mins. In kind it is functional. Put shortly:
as §1

The subject of data set [13] is Candida albicans. The data set is described as follows: Photodynamic inactivation of Candida albicans ATCC 18804 at the fluence of 4 J/cm2 light at 20 uM after 10 mins. The data set is classed as functional. The method, boiled down:
as §1

As for `CC/N=c1/cc2sc3cc(N(CC)CC)ccc3nc-2c2ccccc12.Cl`, the Activity with Candida albicans [1] was above 98%; in the data set on Escherichia coli [3] it was above 99%; with Enterococcus faecalis [4] it was above 99.9%. In [2], this molecule gave a logD of 2.76. Further, the Drug uptake in the data set with Escherichia coli [5] came to 75%.
Turning to `CC/N=c1/cc2oc3cc(N(CC)CC)ccc3nc-2c2ccccc12.Cl`, the Activity is reported as above 97% with Candida albicans [6], 95% with Enterococcus faecalis [8] and 90% in the data set with Escherichia coli [9]. Besides, in the data set on Candida albicans [7], the Drug uptake amounted to 75%. In addition, the logD in data set [2] was 2.69.
As to `CC/N=c1/cc2[se]c3cc(N(CC)CC)ccc3nc-2c2ccccc12.Cl`, the figures for the Activity in the data set on Escherichia coli [10], in the data set with Enterococcus faecalis [12] and in the data set with Candida albicans [13] were above 100%, above 99.999% and above 99%, respectively. Moreover, the logD in data set [2] stood at 2.08. This molecule had a Drug uptake in the data set with Enterococcus faecalis [11] of 75%.

As a reminder, the logD is the decadic logarithm of the distribution of all forms, ionised or not, between an organic phase and buffer at a given pH. Read a high logD as higher lipophilicity.

For the origin of these results see ChEMBL document CHEMBL1146843, “Synthesis and properties of benzo[a]phenoxazinium chalcogen analogues as novel broad-spectrum antimicrobial photosensitizers” (J Med Chem, 2006).
